ChEMBL document CHEMBL1154191, “Evaluation of spirocyclic 3-(3-fluoropropyl)-2-benzofurans as sigma1 receptor ligands for neuroimaging with positron emission tomography” (J Med Chem, 2009)

How the values were obtained:
Format in all cases: ADME, organism-based
Kidney = assay: Biodistribution in CD1 mouse kidney assessed per gram of wet tissue at 400 to 600 kBq, iv after 60 mins post-injection by gamma counting; conditions: in vivo, 1 h
Summary of the method: (§1)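 Female CD-1 mice (~8-12 weeks, 20-28 g) were fasted 24 h with free water. Conscious mice got 400-600 kBq [¹⁸F] tracer in saline by tail vein. At 5, 30, 60 or 120 min (n=4-5 per time) they were anesthetized, blood and urine sampled, then killed by cervical dislocation. Organs were weighed and γ-counted, giving % ID/g wet tissue.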

Liver = assay: Biodistribution in CD1 mouse liver assessed per gram of wet tissue at 400 to 600 kBq, iv after 120 mins post-injection by gamma counting; conditions: in vivo, 2 h; summary of the method: as §1
[1] = Biodistribution in CD1 mouse adrenal gland assessed per gram of wet tissue at 400 to 600 kBq, iv after 30 mins post-injection by gamma counting; conditions: in vivo, 0.5 h; summary of the method: as §1

Work on `[18F]CCCC1OC2(CCN(Cc3ccccc3)CC2)c2ccccc21` (stereo not drawn) yielded a Drug uptake (Kidney) of 5.14 %ID, a Drug uptake (Liver) of 2.93 %ID and a Drug uptake [1] of 7.63 %ID.
